# Assay outcomes (PubChem BioAssay)
# A selection: hits, their analogues and other compounds. The true share with any hit is near 3.7%.
# MDM2 E3 inh: Mdm2 E3 ligase (human) inhibition | Q00987 | cell-based MDM2 ubiquitination luciferase reporter, 2 h; 0 = plate control, 100 = twice control, blank-subtracted | signal enhancement, % at 5 µM | 0.11% of 210,000 active | AID 1230;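 active = signal enhancement of 30% or more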;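 note: luminescence tracks abundance of the self-degrading MDM2-luciferase fusion protein; higher signal means inhibition of MDM2 E3 ligase activity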
# Target sequence (Q00987 whole entry, looked up, the tested form may be a part): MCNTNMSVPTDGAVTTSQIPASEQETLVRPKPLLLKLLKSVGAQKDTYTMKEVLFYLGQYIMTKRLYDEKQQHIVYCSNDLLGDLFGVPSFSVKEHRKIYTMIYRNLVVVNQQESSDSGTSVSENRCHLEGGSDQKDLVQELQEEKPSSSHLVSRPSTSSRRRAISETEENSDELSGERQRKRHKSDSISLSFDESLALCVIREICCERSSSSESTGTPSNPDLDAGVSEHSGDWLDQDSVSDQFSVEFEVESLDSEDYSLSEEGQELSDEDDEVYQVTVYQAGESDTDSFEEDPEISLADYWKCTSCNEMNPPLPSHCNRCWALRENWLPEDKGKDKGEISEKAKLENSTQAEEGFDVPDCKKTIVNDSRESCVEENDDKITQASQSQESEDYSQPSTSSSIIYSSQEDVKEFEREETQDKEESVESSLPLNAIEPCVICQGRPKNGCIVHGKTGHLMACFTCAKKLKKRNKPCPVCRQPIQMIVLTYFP
#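 Material: Stable MDM2–luciferase fusion reporter cells | Amount: 2000 cells seeded into each well | Dosing: One concentration, 5 µM, with 0.2% DMSO | Incubation: 4 h cell settling then 2 h compound exposure, 37 °C | Measured by: Luciferase luminescence | Read-out basis: % enhancement relative to plate controls after blank subtraction | Benchmarks: Control and blank well means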
# UPR XBP1 act: adaptive UPR (XBP1) activation; 0.33% of 330,000 active; AID 463104; activation, % at 20 µM; CHO-XBP1 luciferase reporter, IRE1-XBP1 UPR activation, luminescence; percent of tunicamycin response, DMSO as zero;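 active = versus positive control, 20 µM dose yields 30% or more activation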;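 note: 100% = tunicamycin at 10 µg/mL and 0% = DMSO only wells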
#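 Material: CHO-XBP1 cells stably carrying IRE1-XBP1-driven luciferase reporter / Amount: 1000 cells per well / Compound: 20 µM, 1% DMSO / Times: 6 h treatment, 37 °C / Detection: luciferase luminescence / Measure: % activation of reporter signal versus tunicamycin and DMSO controls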
# Dynein transport: blocks dynein driven cargo transport along microtubules; 3617.4 mouse cells, GR-EGFP nuclear translocation imaging; test concentration mostly 20 µM; stimulated with dexamethasone, 1 µM; hits give low values; z-score, hits read low; 0.47% of 220,000 active;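 active = plate z-score of nuclear minus cytoplasmic receptor signal below a set negative limit, without overly bright fluorescence or cell loss, cut at about -3.5 in these data, passing the limit was not always enough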;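 note: z-score of nuclear minus cytoplasmic ring GR-EGFP intensity difference per well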
#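 Medium: Induction medium lacking tetracycline, stripped serum | Probe or stimulus: 1.0 µM final dexamethasone stimulus | Schedule: 48 h induction, then 1 h compound, then 30 min agonist, 37 °C | Signal: Automated 10x imaging of fixed Hoechst-stained cells | Evaluation: Per-cell GR-EGFP intensity, nucleus versus surrounding cytoplasmic ring, well-averaged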
# Mdm2-MdmX inh: inhibitors of human Mdm2/MdmX interaction. SaOS-2 split-luciferase Mdm2/MdmX complementation, luminescence. inhibition, % at 8 µM. 3% of 330,000 active;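 active = inhibition of at least 50% at 8 µM in the primary screen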
# B2AR ag: human beta-2 adrenergic receptor agonism by FAP. P07550. Am2.2-beta2AR cells, FAP receptor internalization, flow cytometry. response, % (no concentration beside the values). 0.43% of 340,000 active. AID 504454;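 active = response above a set limit, near 3 SD of response in nonfluorescent compounds, cut at about 42% in these data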
# UPR CHOP act: apoptotic UPR (CHOP) activation | CHO-CHOP luciferase reporter, luminescence; percent of tunicamycin response over DMSO baseline | activation, % at 10 µM | 0.34% of 330,000 active | AID 449763;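 active = at 10 µM dose, activation of 40% or more, normalized to positive control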;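 note: 100% = tunicamycin at 10 µg/mL and 0% = DMSO alone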
#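 Test system: CHO CHOP reporter cells. Input: 500 CHO-CHOP cells per well. Medium: F12 with 10% FBS. Technique: luciferase luminescence. Measure: percent activation relative to tunicamycin control. Dosing: 10 µM compound, 0.5% DMSO. Timing: 16-18 h cell attachment, then 6 h compound exposure, 37 °C.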
# CHOP UPR conf: apoptotic UPR (CHOP) activation, confirmed | 64% of 1,000 active | shares compounds with UPR CHOP act | activation, % at 10 µM | CHO-CHOP cells, CHOP-luciferase reporter luminescence; percent of tunicamycin response, DMSO as zero; in the data active = activation above about 33%;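 note: 0% = DMSO wells and 100% = tunicamycin 10 µg/mL wells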
# Active calls of the source: *; / = not tested or not shown.
SMILES,MDM2 E3 inh,UPR XBP1 act,Dynein transport,Mdm2-MdmX inh,B2AR ag,UPR CHOP act,CHOP UPR conf
O=C1C=C(Nc2ccc(F)cc2)c2ccccc2C1=O,/,2.3,/,44.3,15.6,62.0*,8.9
Oc1ccc(/C=N/N2CCN(C3c4ccccc4-c4ccccc43)CC2)cc1O,1.1,11.9,-0.856,40.6,19.8,101.8*,52.7*
CS(=O)(=O)c1ccc(C(=O)N2CC(=O)Nc3ccccc32)cc1,/,0.5,/,-11.0,-5.5,-0.5,/
Cc1cc(NC(=O)CSc2nc(-c3cccs3)nc3ccccc23)no1,/,21.1,/,44.7,6.4,-1.3,/
CCn1c(SCC(=O)N2CCCc3ccccc32)nc2c1c(=O)n(C)c(=O)n2C,-13.9,1.7,0.388,19.5,-5.1,0.6,/
CCc1cccc2c(C(=O)CN3C(=O)NC4(CCc5ccccc54)C3=O)c[nH]c12 (stereo unspecified),/,5.4,/,7.1,16.7,1.5,/
CCOc1ccc(C(=O)/C=C/c2ccc(OC)c(OC)c2)cc1,7.2,0.3,-1.87,22.1,2.9,1.6,/
Cc1cc(C)nc(NC(=O)/C=C/c2cccs2)c1,-13.7,10.2,-0.872,2.0,1.0,3.3,/
Cc1ccc(CN2CCN(/N=C/c3ccc(O)c(O)c3)CC2)cc1,/,19.2,/,13.8,4.1,147.5*,105.5*
N#C/C(=C\c1ccc([N+](=O)[O-])o1)C(=O)Nc1ccc(F)cc1,-1.4,-3.7,-0.608,14.1,-59.5,166.0*,156.4*
CCOC(=O)/C(C#N)=C/c1cc(C)n(-c2ccc(C)cc2)c1C,-3.7,-4.1,-1.07,-58.0,9.1,6.4,/
O=C(CCl)Nc1c2c(nn1-c1ccccc1)CSC2,/,-2.9,/,37.0,-1.2,70.1*,3.3
Clc1ccc(-c2nnc(CSc3nnc(-c4cccs4)n3Cc3ccccc3)o2)cc1,-19.1,-0.2,-0.316,7.1,-14.1,46.9*,-2.6
C=C[C@@H]1c2ccccc2N(S(=O)(=O)c2ccc(C)cc2)[C@H](c2ccc(C(=O)OC)cc2)C1(C#N)C#N,/,-3.1,/,27.6,3.4,1.1,/
O=C(OCC(=O)N1CCC(c2ccccc2)=N1)c1ccc([N+](=O)[O-])s1,/,-1.4,/,0.9,-2.4,3.6,/
O=C(N/N=C/c1ccc(O)c(O)c1)c1cc(-c2ccccc2)nc2ccccc12,/,33.6*,/,-3.7,-3.9,98.6*,25.2
CC(/C=C1\SC(=S)N(CCCC(=O)Nc2ccc(C(=O)O)c(O)c2)C1=O)=C\c1ccccc1,-17.0,/,0.303,/,/,/,/
Cc1cc(SCC(=O)N/N=C/c2ccc(O)c(O)c2)nc2ccccc12,/,58.6*,/,34.2,9.2,107.6*,42.0*
CC1CN(S(=O)(=O)c2cccc(C(=O)N3CCC(C(N)=O)CC3)c2)CC(C)O1 (stereo unspecified),/,0.8,/,1.3,-3.4,0.0,/
CCN(C(=O)C(C)OC(=O)c1nn(-c2ccccc2C(F)(F)F)cc1O)c1ccccc1 (stereo unspecified),/,1.8,/,5.4,-1.9,0.6,/
Cc1ccc(-c2ccc(/C=C/C(=O)c3ccccc3)o2)cc1,-7.0,-0.4,-0.546,44.9,13.0,192.9*,2.0
CCSC1(SCC)N=C(N)C2(C#N)C(c3ccc(F)cc3)C12C#N (stereo unspecified),22.4,0.2,1.8,35.5,24.6,61.0*,124.0*
Cc1ccc(S(=O)(=O)N2CCN(C(=O)COC(=O)CNC(=O)c3ccc(Cl)cc3Cl)CC2)cc1,/,-1.8,/,13.0,4.6,0.1,/
Oc1ccc(-c2nc(-c3ccc(O)c(O)c3)cs2)cc1,-10.6,9.2,-2.04,12.2,0.8,146.4*,96.5*
O=C(NC1CCCCC1)c1cccnc1Sc1ccccc1,/,-0.7,/,13.8,-5.8,-0.9,/
